Experimental data taken from ChEMBL document CHEMBL1153112, “Identification of a series of substituted 2-piperazinyl-5-pyrimidylhydroxamic acids as potent histone deacetylase inhibitors” (Bioorg Med Chem Lett, 2010).
pIC50: −log10 of the molar value. Converted amounts (≈) assume the structure as drawn.

How the values were obtained:
[1] = test system: A2780; assay: Antiproliferative activity against human A2780 cells; assay type: functional, cell-based
In short: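 A2780 ovarian carcinoma proliferation assay in 384-well format, modified from the patent protocol. IC50 given as the mean of triplicate experiments ± SD; some values come from a single experiment.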

[2] = molecular target: Histone deacetylase; assay: Inhibition of HDAC in human HeLa cells extractt; assay type: cell-free
[3] = Clearance in Sprague-Dawley rat at 2.5 mg/kg, iv administered in water at pH 4.4; assay type: ADME, organism-based; set-up: dose 2.5 mg/kg, route intravenous; details: in vivo
In short: (§1)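 Male Sprague-Dawley rats. IV arm dosed at 2.5 mg/kg in water at pH 4.4; oral arm dosed at 10 mg/kg in water at pH 4.5. AUC0-inf taken for each route. Clearance and Vdss come from the IV arm. F (%) comes from the oral versus IV exposure.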

[4] = AUC (0 to infinity) in Sprague-Dawley rat at 10 mg/kg, po administered in water at pH 4.5; assay type: ADME, organism-based; set-up: time infinity, dose 10 mg/kg, route oral; details: plasma; in short: as §1
[5] = Oral bioavailability in Sprague-Dawley rat at 10 mg/kg administered in water at pH 4.5; assay type: ADME, organism-based; details: in vivo; in short: as §1
[6] = Half life in Sprague-Dawley rat at 2.5 mg/kg, iv administered in water at pH 4.4 measured 1 to 4 hrs post dose; assay type: ADME, organism-based; set-up: dose 2.5 mg/kg, route intravenous; details: in vivo
In short: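 Male Sprague-Dawley rats given 2.5 mg/kg IV in water at pH 4.4. Terminal half-life fitted over the 1 h to 4 h post-dose window.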

[7] = Volume of distribution at steady state in Sprague-Dawley rat at 2.5 mg/kg, iv administered in water at pH 4.4; assay type: ADME, organism-based; set-up: dose 2.5 mg/kg, route intravenous; details: in vivo, read-out: Vdss; in short: as §1
[8] = AUC (0 to infinity) in Sprague-Dawley rat at 2.5 mg/kg, iv administered in water at pH 4.4; assay type: ADME, organism-based; set-up: time infinity, dose 2.5 mg/kg, route intravenous; details: plasma; in short: as §1
[9] = Half life in Sprague-Dawley rat at 2.5 mg/kg, iv administered in water at pH 4.4 measured 2 to 8 hrs post dose; assay type: ADME, organism-based; set-up: dose 2.5 mg/kg, route intravenous; details: in vivo
In short: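 Male Sprague-Dawley rats given 2.5 mg/kg IV in water at pH 4.4. Half-life estimated from the 2 h to 8 h post-dose interval.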

[10] = Thermodynamic solubility in phosphate-citrate buffer at pH 7.7; assay type: physicochemical
In short: (§2)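 Thermodynamic solubility. About 2.5 mg of solid was weighed and equilibrated in phosphate-citrate buffer at the stated pH, then filtered where needed. The filtrate was diluted in 0.1 N HCl/acetonitrile (1/1) and the concentration measured by UPLC.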

[11] = test system: A2780; assay: Anticancer activity against human A2780 cells expressing p21 waf1,cip1 xenografted in athymic nude mouse assessed as fold increase in fluorescence at 40 mg/kg, po administered once for 3 days relative to R306465; assay type: functional
In short: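 A2780 ovarian carcinoma cells engineered to express ZsGreen under the p21waf1,cip1 promoter were grafted subcutaneously into athymic nude mice. Animals were dosed orally at 40 mg/kg for 3 days. In vivo fluorescence induction was then read by noninvasive whole-body imaging and expressed as fold increase versus reference R306465 set at 1.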

[12] = Thermodynamic solubility in phosphate-citrate buffer at pH 4.6; assay type: physicochemical; in short: as §2
[13] = Thermodynamic solubility in phosphate-citrate buffer at pH 7.4; assay type: physicochemical; in short: as §2

## CN1CCN(CC(/C=C/c2ccccc2)N2CCN(c3ncc(C(=O)NO)cn3)CC2)CC1 (centres undefined)
[1]; Homo sapiens, A2780
  pIC50: 6.41
[2]
  IC50: 0.0069 µM

## O=C(NO)c1cnc(N2CCN(C(/C=C/c3ccc(-c4ccccc4)cc3)CO)CC2)nc1 (centres undefined)
[1]; Homo sapiens, A2780
  pIC50: 7.54
[2]
  IC50: 0.0009 µM

## O=C(NO)c1cnc(N2CCN(C(/C=C/c3ccccc3)CN3CCOCC3)CC2)nc1 (centres undefined)
[1]; Homo sapiens, A2780
  pIC50: 6.50
[2]
  IC50: 0.011 µM

## O=C(NO)c1cnc(N2CCN(C(/C=C/c3ccccc3)CO)CC2)nc1 (stereo in doubt; 3a1)
[1]; a2780
  pIC50: 7.40
[2]
  IC50: 0.001 µM

## Cc1ccc(/C=C/C(CO)N2CCN(c3ncc(C(=O)NO)cn3)CC2)cc1 (centres undefined)
[1]; Homo sapiens, A2780
  pIC50: 7.74
[2]
  IC50: 0.001 µM

## O=C(NO)c1cnc(N2CCN(C(/C=C/c3ccc(F)cc3)CO)CC2)nc1 (single isomer, unassigned; (-))
[1]; a2780
  pIC50: 7.51
[3]
  clearance: 4.6 L/h/kg
[4]
  AUC(0-inf): 0.466 µg·h/mL
[5]
  bioavailability: 22%
[6]
  half-life: 0.8 h
[7]
  Vd: 1.6 L/kg
[8]
  AUC(0-inf): 0.521 µg·h/mL

## O=C(NO)c1cnc(N2CCN(C(/C=C/c3ccccc3F)CO)CC2)nc1 (centres undefined)
[1]; Homo sapiens, A2780
  pIC50: > 7.52
[2]
  IC50: 0.002 µM

## CC(/C=C/c1ccccc1)N1CCN(c2ncc(C(=O)NO)cn2)CC1 (centres undefined)
[1]; Homo sapiens, A2780
  pIC50: 7.70
[2]
  IC50: 0.0017 µM

## O=C(NO)c1cnc(N2CCN(C(/C=C/c3ccc(C(F)(F)F)cc3)CO)CC2)nc1 (centres undefined)
[1]; Homo sapiens, A2780
  pIC50: 7.19
[2]
  IC50: 0.0021 µM

## O=C(NO)c1cnc(N2CCN(S(=O)(=O)c3ccc4ccccc4c3)CC2)nc1 [R-306465]
[9]
  half-life: 1.5 h
[1]; Homo sapiens, A2780
  pIC50: 7.41
[3]
  clearance: 0.8 L/h/kg
[4]
  AUC(0-inf): 3.38 µg·h/mL
[5]
  bioavailability: 20%
[7]
  Vd: 0.6 L/kg
[8]
  AUC(0-inf): 2.65 µg·h/mL
[10]
  solubility thermodynamic: < 0.1 mg/mL

## O=C(NO)c1cnc(N2CCN(C(/C=C/c3ccc(F)cc3)CO)CC2)nc1 (single isomer, unassigned; (+))
[1]; a2780
  pIC50: 7.57

## O=C(NO)c1cnc(N2CCN(C(/C=C/c3cccc(F)c3)CO)CC2)nc1 (centres undefined)
[1]; Homo sapiens, A2780
  pIC50: 7.44
[2]
  IC50: 0.0012 µM

## NC(/C=C/c1ccccc1)CN1CCN(c2ncc(C(=O)NO)cn2)CC1 (centres undefined)
[1]; Homo sapiens, A2780
  pIC50: 6.55
[11]
  fold change (FC): 0.5
[2]
  IC50: 0.0038 µM

## O=C(NO)c1cnc(N2CCN(C(/C=C/c3ccccc3)CO)CC2)nc1 (stereo in doubt; 3a)
[9]
  half-life: 2.6 h
[12]
  solubility thermodynamic: > 10 mg/mL
[1]; Homo sapiens, A2780
  pIC50: 7.60
[11]
  fold change (FC): 5
[13]
  solubility thermodynamic: 1.1 mg/mL (≈ 2980 µM)
[3]
  clearance: 5.9 L/h/kg
[4]
  AUC(0-inf): 0.316 µg·h/mL
[5]
  bioavailability: 19%
[2]
  IC50: 0.002 µM
[7]
  Vd: 5.8 L/kg
[8]
  AUC(0-inf): 0.413 µg·h/mL

## O=C(NO)c1cnc(N2CCN(C(/C=C/c3ccc(Cl)cc3)CO)CC2)nc1 (centres undefined)
[1]; Homo sapiens, A2780
  pIC50: 7.77
[2]
  IC50: 0.0012 µM

## COc1ccc(/C=C/C(CO)N2CCN(c3ncc(C(=O)NO)cn3)CC2)cc1 (centres undefined)
[1]; Homo sapiens, A2780
  pIC50: 7.74
[2]
  IC50: 0.00095 µM

## O=C(NO)c1cnc(N2CCN(Cc3ccc4ccccc4c3)CC2)nc1
[1]; Homo sapiens, A2780
  pIC50: 7.18
[2]
  IC50: 0.0015 µM

## O=C(NO)c1cnc(N2CCN(C(/C=C/c3ccccc3)C(=O)N3CCOCC3)CC2)nc1 (centres undefined)
[1]; Homo sapiens, A2780
  pIC50: 6.91
[2]
  IC50: 0.007 µM

## O=C(NO)c1cnc(N2CCC(NC(/C=C/c3ccccc3)CO)CC2)nc1 (centres undefined)
[1]; Homo sapiens, A2780
  pIC50: 6.66
[2]
  IC50: 0.007 µM

## O=C(NO)c1cnc(N2CCN(C(/C=C/c3ccccc3)CO)CC2)nc1 (single isomer, unassigned; (-))
[1]; a2780
  pIC50: 7.52
[2]
  IC50: 0.0018 µM

## O=C(NO)c1cnc(N2CCC(CNC(/C=C/c3ccccc3)CO)CC2)nc1 (centres undefined)
[1]; Homo sapiens, A2780
  pIC50: 7.33
[2]
  IC50: 0.0015 µM

## O=C(NO)c1cnc(N2CCOC(CNC(/C=C/c3ccccc3)CO)C2)nc1 (centres undefined)
[1]; Homo sapiens, A2780
  pIC50: 6.53
[2]
  IC50: 0.008 µM

## COCC(/C=C/c1ccccc1)N1CCN(c2ncc(C(=O)NO)cn2)CC1 (centres undefined)
[1]; Homo sapiens, A2780
  pIC50: 7.35
[2]
  IC50: 0.0015 µM

## CNC(=O)C(/C=C/c1ccccc1)N1CCN(c2ncc(C(=O)NO)cn2)CC1 (centres undefined)
[1]; Homo sapiens, A2780
  pIC50: 6.80
[2]
  IC50: 0.0033 µM

## O=C(NO)c1cnc(N2CCN(C(/C=C/c3ccc(F)cc3)CO)CC2)nc1 (stereo in doubt; 3i)
[1]; Homo sapiens, A2780
  pIC50: 7.49
